# Assay results from the M2OR odorant receptor database.
# Target: T1, OR1A1 (Homo sapiens) (UniProt Q9P1Q5)
# T1 sequence (whole entry): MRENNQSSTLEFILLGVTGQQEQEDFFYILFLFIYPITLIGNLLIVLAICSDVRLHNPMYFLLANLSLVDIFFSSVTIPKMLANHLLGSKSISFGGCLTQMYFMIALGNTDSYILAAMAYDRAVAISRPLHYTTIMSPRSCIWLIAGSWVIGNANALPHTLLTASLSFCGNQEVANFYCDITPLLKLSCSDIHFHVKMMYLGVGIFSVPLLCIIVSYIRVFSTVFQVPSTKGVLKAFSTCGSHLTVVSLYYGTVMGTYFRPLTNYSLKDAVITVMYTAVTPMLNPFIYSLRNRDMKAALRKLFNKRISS
# Settings: stereoisomer not certain
# How it was run: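 Each receptor–molecule pair is labelled responsive or non-responsive (inactive) according to whether the original authors judged the measured signal statistically different from baseline. The data were taken from the main text and supplementary material of published papers and checked for typos and inconsistencies. Assay methods differed by source, with transient luciferase assays in mammalian cell lines being common.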
# 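Also: active if original authors judged signal statistically different from baseline.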
row,Structure (SMILES),odorant receptor agonist call
1,CN(C)C,inactive
2,CCCCC(C)CCC(=O)O (stereo unspecified),inactive
3,Cc1cnccn1,inactive
4,CCOC(=O)C(C)CC (stereo unspecified),inactive
5,C1CCNC1,inactive
6,CC(C)=CCCC(C)=CCCC(C)=CCO,inactive
7,CC(C)CO,inactive
8,CCc1ccc(O)cc1,inactive
9,CCCCCC(=O)CC(C)=O,active
10,CCC=CCC=O,inactive
11,CC(=O)OCc1ccccc1,active
12,CC(=O)O,inactive
13,COCCC(C)(C)S,inactive
14,CC(C)CCO,inactive
15,CCOC(=O)C=Cc1ccccc1,inactive
16,SCCc1ccccc1,active
17,CCCSSSC,inactive
18,CC(C)CCCCCCCCCCC=O,inactive

row,Structure (SMILES),odorant receptor agonist call
1,COc1ccc(C)cc1O,inactive
2,CCCCCCC1CCC(=O)O1 (stereo unspecified),inactive
3,CCOC(=O)CC(C)C,inactive
4,COc1cc(C(=O)O)ccc1O,inactive
5,CCC=CCCC=CCO,inactive
6,CC(=O)C(C)C(C)=O,inactive
7,O=c1ccc2ccccc2o1,inactive
8,COC(=O)C(C)C,inactive
9,CC(=O)OCCc1ccccc1,active
10,COc1cccc(OC)c1O,inactive
11,CCC=CCCCCCC=O,active
12,Cc1occc(=O)c1O,inactive
13,C=CCSC,inactive
14,CC=CC(=O)C(C)CC (stereo unspecified),inactive
15,CCCCC=CC=CC=O,inactive
16,COc1nccnc1C(C)C,inactive
17,CCc1ccc(O)c(OC)c1,inactive
18,CCCCCC(=O)OCC,active
